Reference: ChEMBL document CHEMBL1139481, “Synthesis and biological activity of anticancer ether lipids that are specifically released by phospholipase A2 in tumor tissue” (J Med Chem, 2005)

Key:
Type in all cases: functional, cell-based
HT-29 = test: Cytotoxicity against human HT29 cells after 72 hrs by MTT assay; conditions: HT-29, 72 h
Summary of the method: (§1)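 Cells (Caco-2 in Dulbecco's modified Eagle medium; HT-29 in McCoy's 5A; both with 10% FCS and 2 mM L-glutamine; KATO III in RPMI 1640 with 10% heat-inactivated FCS, 2 mM L-glutamine, 1 mM pyruvate, 5% CO2, 37 °C) plated at 1 × 10^4/well 24 h before adding AELs in PBS with 5-30% ethanol. After 72 h, MTT read-out. IC50 is 50% reduction in cell number; mean ± SD, n = 3-9.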

MDA-MB-435 [1] = test: Inhibition of Akt phosphorylation in MDA-MB-435 cells after 2 hrs; conditions: Homo sapiens, MDA-MB-435, 2 h
Summary of the method: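 MDA-MB-435 cells at 70% confluency, serum-starved 18 h, then given compound for 2 h and stimulated with insulin 10 µg/mL for 30 min. Lysates taken in Laemmli buffer after an ice-cold PBS wash. Western blot probed for Ser473 phospho-Akt, with total Akt as loading control. Controls: no insulin, and wortmannin 2 µM for 2 h before insulin.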

MDA-MB-435 [2] = test: Cytotoxicity against human MDA-MB-435 cells after 3 days in serum free conditions by MTT assay; conditions: MDA-MB-435, 72 h
Summary of the method: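 MDA-MB-435 cells grown in Dulbecco's modified Eagle medium with 10% FCS and 2 mM L-glutamine, then plated at 1 × 10^4/well 24 h before treatment. Lipids in PBS with 5-30% ethanol were added, and cells were incubated 3 days without serum to match the Akt study conditions. MTT read-out was expressed as percentage reduction in incorporated MTT, run in triplicate.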

[3] = Cytotoxicity against human KATO3 cells after 72 hrs by MTT assay; conditions: KATO3, 72 h; summary of the method: as §1
Caco-2 = test: Cytotoxicity against human Caco-2 cells after 72 hrs by MTT assay; conditions: Caco-2, 72 h; summary of the method: as §1

IC50 (MDA-MB-435 [1]) | SMILES | IC50 (HT-29) | IC50 (MDA-MB-435 [2]) | IC50 [3] | IC50 (Caco-2)
24 µM | CCCCCCCCCCCCCCCCOC[C@@H](O)COP(=O)(O)OC[C@H](O)CO | 105 µM | 73 µM |  | 
3 µM | CCCCCCCCCCCCCCCCCCOCC(COP(=O)([O-])OCC[N+](C)(C)C)OC (configuration not stated) [EDELFOSINE] |  | 12 µM |  | 
5 µM | CCCCCCCCCCCCCCCCOP(=O)([O-])OCC[N+](C)(C)C [MILTEFOSINE] |  | 23 µM |  | 
24 µM | CCCCCCCCCCCCCCCCOC[C@@H](O)COP(=O)(O)OC[C@@H](O)CO | 20 µM | 47 µM | 49 µM | 75 µM
